Data as given in ChEMBL document CHEMBL4033642, “Design and synthesis of neolamellarin a derivatives targeting heat shock protein 90” (Eur J Med Chem, 2017).

What was measured:
[1] = system: NCI-H1299; assay: Antiproliferative activity against human H1299 cells after 48 hrs by resazurin dye-based fluorescence assay; assay type: functional, cell-based; settings: NCI-H1299, 48 h
Method in brief: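 H1299 non-small-cell lung cells, kept subconfluent, passages 3–30, seeded 2000 cells/well; after 24 h exposed to serial concentrations in serum complete medium, 0.1% DMSO final, for 48 h. Resazurin then added, 16 h at 37 °C; fluorescence read at 544 nm excitation/595 nm emission, proportional to viable cells. IC50 from three repeats.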

[2] = system: NCI-H1299; assay: Antiproliferative activity against human H1299 cells assessed as inhibition of cell viability after […] by resazurin dye-based fluorescence assay; assay type: functional
Method in brief: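 H1299 cells, 2000/well, seeded 24 h, then exposed to serial compound concentrations in serum-containing complete medium for 48 h (DMSO vehicle, 0.1% final). Resazurin (2 mg/mL stock) added, 16 h at 37 °C. Fluorescence read at 544 nm ex / 595 nm em; RFU taken as proportional to living cells.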

[3] = system: NCI-H1299; assay: Induction of apoptosis in human H1299 cells assessed as increase in cleaved PARP levels after 72 hrs by Western blot analysis; assay type: functional, cell-based
Method in brief: (§1)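 H1299 cells seeded in 15 cm dishes at 8 × 10⁴ cells/mL, 24 h, then treated at 7.5 and 15 µM for 72 h at 37 °C; DMSO-only controls. Lysed on ice 30 min, cleared at 10000 × g, protein by BCA. 25–100 µg run on 10% or 12% SDS-PAGE, blotted to nitrocellulose. Probed with antibodies to CDK2, EGFR, p-EGFR (Tyr1068), AKT, p-AKT, cleaved PARP; β-actin loading control; chemiluminescence; three repeats.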

[4] = target: T1, Heat shock protein HSP 90-alpha (Homo sapiens, UniProt P07900); assay: Inhibition of HSP90alpha in human H1299 cells assessed as decrease in phosphorylation of AKT after 72 hrs by Western blot analysis; assay type: cell-based; method in brief: as §1
[5] = target: T1, Heat shock protein HSP 90-alpha; assay: Inhibition of HSP90alpha in human H1299 cells assessed as decrease in EGFR levels after 72 hrs by Western blot analysis; assay type: cell-based; method in brief: as §1
[6] = target: T1, Heat shock protein HSP 90-alpha; assay: Inhibition of HSP90alpha in human H1299 cells assessed as decrease in phosphorylation of EGFR after 72 hrs by Western blot analysis; assay type: cell-based; method in brief: as §1
[7] = target: T1, Heat shock protein HSP 90-alpha; assay: Inhibition of HSP90alpha in human H1299 cells assessed as decrease in AKT levels after 72 hrs by Western blot analysis; assay type: cell-based; method in brief: as §1
[8] = target: T1, Heat shock protein HSP 90-alpha; assay: Inhibition of FITC-GA binding to N-terminal domain of HSP90alpha (unknown origin) after 5 hrs by fluorescence polarization assay
[9] = system: NCI-H1299; assay: Induction of apoptosis in human H1299 cells assessed as inhibition of expression of CDK2 after 72 hrs by Western blot analysis; assay type: functional, cell-based; method in brief: as §1

COc1ccc(-c2cn(Cc3ccc(O)c(O)c3)cc2-c2ccc(OC)c(OC)c2)cc1OC
IC50 [1]: 23.4 µM

COc1ccc(Cn2cc(-c3ccc(O)cc3)c(-c3ccc(O)cc3)c2)cc1
IC50 [1]: 37.3 µM

COc1ccc(-c2cn(Cc3ccc(O)cc3)cc2-c2ccc(OC)c(OC)c2)cc1OC
IC50 [1]: 30.6 µM

COc1cccc(Cn2cc(-c3ccc(O)cc3)c(-c3ccc(O)cc3)c2)c1
IC50 [1]: 25.3 µM

COc1ccc(-c2cn(Cc3ccc(O)c(O)c3)cc2-c2ccc(OC)cc2)cc1
inhibition [2]: Dose-dependent effect | IC50 [1]: 19.1 µM

COc1ccccc1Cn1cc(-c2ccc(O)cc2)c(-c2ccc(O)cc2)c1
IC50 [1]: 23.1 µM

COc1cc(-c2cn(Cc3ccc(O)cc3)cc2-c2cc(OC)c(OC)c(OC)c2)cc(OC)c1OC
IC50 [1]: > 100 µM

COc1ccc(Cn2cc(-c3ccc(O)cc3)c(-c3ccc(O)cc3)c2)c(OC)c1
IC50 [1]: 31.6 µM

COc1ccc(Cn2cc(-c3ccc(O)cc3)c(-c3ccc(O)cc3)c2)cc1OC
inhibition [2]: Dose-dependent effect | IC50 [1]: 29.2 µM

COc1ccc(Cn2cc(-c3ccc(O)cc3)c(-c3ccc(O)cc3)c2)c(OC)c1OC
IC50 [1]: 25.1 µM

COc1ccc(Cn2cc(-c3ccc(O)c(O)c3)c(-c3ccc(O)c(O)c3)c2)cc1
Activity [3]: Dose-dependent effect | inhibition [2]: Dose-dependent effect | IC50 [1]: 8.3 µM | inhibition [4]: Dose-dependent effect | inhibition [5]: Dose-dependent effect | inhibition [6]: Dose-dependent effect | inhibition [7]: Dose-dependent effect | IC50 [8]: 0.752 µM | inhibition [9]: Dose-dependent effect

COc1ccc(-c2cn(Cc3ccccc3O)cc2-c2ccc(OC)cc2)cc1
IC50 [1]: 20.8 µM

COc1ccccc1Cn1cc(-c2ccc(O)c(O)c2)c(-c2ccc(O)c(O)c2)c1
IC50 [1]: 8.6 µM

COc1ccc(Cn2cc(-c3ccc(O)c(O)c3)c(-c3ccc(O)c(O)c3)c2)cc1OC
Activity [3]: Dose-dependent effect | inhibition [2]: Dose-dependent effect | IC50 [1]: 10.5 µM | inhibition [4]: Dose-dependent effect | inhibition [5]: Dose-dependent effect | inhibition [6]: Dose-dependent effect | inhibition [7]: Dose-dependent effect | IC50 [8]: 0.374 µM | inhibition [9]: Dose-dependent effect

COc1cc(-c2cn(Cc3ccc(O)c(O)c3)cc2-c2cc(OC)c(OC)c(OC)c2)cc(OC)c1OC
IC50 [1]: 29.2 µM

C=CCNC1=C2C[C@@H](C)C[C@H](OC)[C@H](O)[C@@H](C)/C=C(\C)[C@H](OC(N)=O)[C@@H](OC)/C=C\C=C(/C)C(=O)NC(=CC1=O)C2=O [TANESPIMYCIN]
IC50 [1]: 0.2 µM

COc1ccc(-c2cn(Cc3ccc(O)cc3)cc2-c2ccc(OC)cc2)cc1
IC50 [1]: 20.5 µM

Oc1ccc(-c2cn(Cc3ccccc3)cc2-c2ccc(O)cc2)cc1
IC50 [1]: 26.9 µM

COc1cc(Cn2cc(-c3ccc(O)c(O)c3)c(-c3ccc(O)c(O)c3)c2)cc(OC)c1OC
Activity [3]: Dose-dependent effect | inhibition [2]: Dose-dependent effect | IC50 [1]: 13.2 µM | inhibition [4]: Dose-dependent effect | inhibition [5]: Dose-dependent effect | inhibition [6]: Dose-dependent effect | inhibition [7]: Dose-dependent effect | IC50 [8]: 0.852 µM | inhibition [9]: Dose-dependent effect
